ChEMBL document CHEMBL1156266, “Antisense oligonucleotides containing conformationally constrained 2',4'-(N-methoxy)aminomethylene and 2',4'-aminooxymethylene and 2'-O,4'-C-aminomethylene bridged nucleoside analogues show improved potency in animal models” (J Med Chem, 2010)
Active and inactive are the calls of the source. No cut-off for these calls is given here.

What was measured:
Mus musculus [1] = assay: Reduction in PTEN mRNA expression in ip dosed BALB/c mouse liver administered twice a week for 3 weeks measured after 72 hrs of last dose by RT-PCR analysis; format: functional
In short: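 Male Balb/c mice, 6-week-old, ASO in PBS ip twice weekly for 3 weeks, four dose levels. Killed 72 h after last dose. Liver homogenized in guanidine isothiocyanate buffer, RNA column-purified. PTEN RNA by fluorescence qRT-PCR, normalized to cyclophilin A. Errors are SD.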

Nucleic Acid = assay: Binding affinity to mouse PTEN mRNA assessed as melting temperature at 4 uM by thermal denaturation assay; format: nucleic-acid assay
In short: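 Duplex with complementary length-matched RNA; UV absorbance versus temperature curves in 100 mM Na+, 10 mM phosphate, 0.1 mM EDTA, 4 μM each strand. Tm is the average of two experiments.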

[2] = Reduction in PTEN mRNA expression in mouse bEND.3 cells after 24 hrs by qRT-PCR analysis; format: functional, cell-based; details: for IC50: BEND3, 24 h
In short: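 bEnd.3 cells in DMEM/10% FBS, seeded at 1 × 10^4 cells/well the day before. Transfected 4 h at 37 °C with Lipofectin 3 μg/mL in OptiMEM, eight 1:2 dilutions (40 nM to 312.5 pM), then refed with complete medium for 24 h. PTEN RNA by qRT-PCR, normalized to cyclophilin A, as % untreated control. Triplicate plates. IC50 from sigmoidal fit, top 100%, bottom 0%.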

Mus musculus [3] = assay: Hepatotoxicity in BALB/c mouse assessed as liver ALT level at 0.7 to 23 mg/kg, ip administered twice a week for 3 weeks measured after 72 hrs of last dose; format: toxicity, organism-based; set-up: dose 0.7-23 mg/kg, route intraperitoneal; details: in vivo
In short: (§1)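 Male 6-week-old Balb/c mice dosed ip in PBS twice weekly for 3 weeks: 0.7–23 mg/kg (four levels) or 0.5–14.6/14.8 mg/kg. Killed 72 h after final dose. Plasma from cardiac-puncture blood, ALT on clinical bioanalyzer. Errors are SD.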

Mus musculus [4] = assay: Toxicity in BALB/c mouse assessed as effect on liver weight at 0.7 to 23 mg/kg, ip administered twice a week for 3 weeks measured after 72 hrs of last dose; format: organism-based; set-up: dose 0.7-23 mg/kg, route intraperitoneal; details: in vivo
In short: (§2)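 Male Balb/c mice, ip ASO in PBS twice weekly for 3 weeks at four dose levels. Body weight recorded before each dose. Killed 3 days after last dose. Organ weights normalized to body weight, expressed relative to the saline-treated group.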

Mus musculus [5] = assay: Toxicity in BALB/c mouse assessed as effect on kidney weight at 0.7 to 23 mg/kg, ip administered twice a week for 3 weeks measured after 72 hrs of last dose; format: organism-based; set-up: dose 0.7-23 mg/kg, route intraperitoneal; details: in vivo; in short: as §2
Mus musculus [6] = assay: Toxicity in BALB/c mouse assessed as effect on body weight at 0.7 to 23 mg/kg, ip administered twice a week for 3 weeks measured after 72 hrs of last dose; format: organism-based; set-up: dose 0.7-23 mg/kg, route intraperitoneal; details: in vivo; in short: as §2
Mus musculus [7] = assay: Toxicity in BALB/c mouse assessed as increase in liver weight at 0.5 to 14.6 mg/kg, ip administered twice a week for 3 weeks measured after 72 hrs of last dose; format: organism-based; set-up: dose 0.5-14.6 mg/kg, route intraperitoneal; details: in vivo; in short: as §2
Mus musculus [8] = assay: Toxicity in BALB/c mouse assessed as effect on body weight at 0.5 to 14.6 mg/kg, ip administered twice a week for 3 weeks measured after 72 hrs of last dose; format: organism-based; set-up: dose 0.5-14.6 mg/kg, route intraperitoneal; details: in vivo; in short: as §2
Liver = assay: Drug level in BALB/c mouse liver assessed per gram of tissue at 37 mg/kg, ip administered once a week for 3 weeks measured after 72 hrs of last dose; format: ADME, organism-based; set-up: dose 37 mg/kg, route intraperitoneal; details: in vivo
Mus musculus [9] = assay: Hepatotoxicity in BALB/c mouse assessed as increase in liver ALT level at 0.5 to 14.6 mg/kg, ip administered twice a week for 3 weeks measured after 72 hrs of last dose; format: toxicity, organism-based; set-up: dose 0.5-14.6 mg/kg, route intraperitoneal; details: in vivo; in short: as §1
Mus musculus [10] = assay: Toxicity in BALB/c mouse assessed as effect on liver weight at 0.5 to 14.8 mg/kg, ip administered twice a week for 3 weeks measured after 72 hrs of last dose; format: organism-based; set-up: dose 0.5-14.8 mg/kg, route intraperitoneal; details: in vivo; in short: as §2
Mus musculus [11] = assay: Toxicity in BALB/c mouse assessed as effect on kidney weight at 0.5 to 14.8 mg/kg, ip administered twice a week for 3 weeks measured after 72 hrs of last dose; format: organism-based; set-up: dose 0.5-14.8 mg/kg, route intraperitoneal; details: in vivo; in short: as §2
Mus musculus [12] = assay: Toxicity in BALB/c mouse assessed as effect on body weight at 0.5 to 14.8 mg/kg, ip administered twice a week for 3 weeks measured after 72 hrs of last dose; format: organism-based; set-up: dose 0.5-14.8 mg/kg, route intraperitoneal; details: in vivo; in short: as §2
Mus musculus [13] = assay: Toxicity in BALB/c mouse assessed as increase in spleen weight at 0.5 to 14.8 mg/kg, ip administered twice a week for 3 weeks measured after 72 hrs of last dose; format: organism-based; set-up: dose 0.5-14.8 mg/kg, route intraperitoneal; details: in vivo; in short: as §2
Mus musculus [14] = assay: Reduction in PTEN mRNA expression in BALB/c mouse liver at 37 mg/kg, ip administered once a week for 3 weeks measured after 72 hrs of last dose by RT-PCR analysis; format: functional, organism-based; set-up: dose 37 mg/kg
Mus musculus [15] = assay: Hepatotoxicity in BALB/c mouse assessed as liver ALT level at 0.5 to 14.8 mg/kg, ip administered twice a week for 3 weeks measured after 72 hrs of last dose; format: toxicity, organism-based; set-up: dose 0.5-14.8 mg/kg, route intraperitoneal; details: in vivo; in short: as §1

Row | Tm (Nucleic Acid) | IC50 [2] | Drug uptake (Liver) | SMILES | ED50 (Mus musculus [1]) | Activity [2] | Activity (Mus musculus [3]) | Activity (Mus musculus [4]) | Activity (Mus musculus [5]) | Activity (Mus musculus [6]) | Activity (Mus musculus [7]) | Activity (Mus musculus [8]) | Activity (Mus musculus [9]) | Activity (Mus musculus [10]) | Activity (Mus musculus [11]) | Activity (Mus musculus [12]) | Activity (Mus musculus [13]) | Activity (Mus musculus [1]) | Activity (Mus musculus [14]) | Activity (Mus musculus [15])
1 | 67.9 °C | 1 nM |  | COCCO[C@@H]1[C@H](OP(O)(=S)OC[C@H]2O[C@@H](n3cc(C)c(=O)[nH]c3=O)C[C@@H]2OP(O)(=S)OC[C@H]2O[C@@H](n3cnc4c(=O)[nH]c(N)nc43)[C@H](OCCOC)[C@@H]2OP(O)(=S)OC[C@H]2O[C@@H](n3cc(C)c(N)nc3=O)[C@H](OCCOC)[C@@H]2OP(O)(=S)OC[C@H]2O[C@@H](n3cc(C)c(=O)[nH]c3=O)C[C@@H]2OP(O)(=S)OC[C@H]2O[C@@H](n3cnc4c(N)ncnc43)[C@H](O)[C@@H]2OP(O)(=S)OC[C@H]2O[C@@H](n3cnc4c(=O)[nH]c(N)nc43)[C@H](O)[C@@H]2OP(O)(=S)OC[C@H]2O[C@@H](n3cc(C)c(N)nc3=O)C[C@@H]2OP(O)(=S)OC[C@H]2O[C@@H](n3cc(C)c(N)nc3=O)C[C@@H]2OP(O)(=S)OC[C@H]2O[C@@H](n3cc(C)c(=O)[nH]c3=O)C[C@@H]2OP(O)(=S)OC[C@H]2O[C@@H](n3cc(C)c(N)nc3=O)C[C@@H]2OP(O)(=S)OC[C@H]2O[C@@H](n3cc(C)c(=O)[nH]c3=O)C[C@@H]2OP(O)(=S)OC[C@H]2O[C@@H](n3cnc4c(=O)[nH]c(N)nc43)[C@H](O)[C@@H]2OP(O)(=S)OC[C@H]2O[C@@H](n3cnc4c(=O)[nH]c(N)nc43)[C@H](O)[C@@H]2OP(O)(=S)OC[C@H]2O[C@@H](n3cnc4c(N)ncnc43)[C@H](O)[C@@H]2OP(O)(=S)OC[C@H]2O[C@@H](n3cc(C)c(=O)[nH]c3=O)C[C@@H]2OP(O)(=S)OC[C@H]2O[C@@H](n3cc(C)c(=O)[nH]c3=O)C[C@@H]2OP(O)(=S)OC[C@H]2O[C@@H](n3cc(C)c(=O)[nH]c3=O)C[C@@H]2OP(O)(=S)OC[C@H]2O[C@@H](n3cnc4c(=O)[nH]c(N)nc43)[C@H](OCCOC)[C@@H]2OP(O)(=S)OC[C@H]2O[C@@H](n3cnc4c(N)ncnc43)[C@H](OCCOC)[C@@H]2O)[C@@H](CO)O[C@H]1n1cc(C)c(N)nc1=O (stereo not given in full) | 10 mg/kg | Dose-dependent effect | Non-toxic | Non-toxic | Non-toxic | Non-toxic |  |  |  |  |  |  |  |  |  | 
2 |  | 1.3 nM | 30 µg/g | Cc1cn([C@@H]2O[C@]3(CO)CO[C@@H]2[C@@H]3OP(O)(=S)OC[C@]23CC([C@H](n4cc(C)c(=O)[nH]c4=O)O2)[C@@H]3OP(O)(=S)OC[C@H]2O[C@@H](n3cc(C)c(=O)[nH]c3=O)C[C@@H]2OP(O)(=S)OC[C@H]2O[C@@H](n3cnc4c(N)ncnc43)[C@H](O)[C@@H]2OP(O)(=S)OC[C@H]2O[C@@H](n3cnc4c(=O)[nH]c(N)nc43)[C@H](O)[C@@H]2OP(O)(=S)OC[C@H]2O[C@@H](n3ccc(N)nc3=O)[C@H](O)[C@@H]2OP(O)(=S)OC[C@H]2O[C@@H](n3cnc4c(N)ncnc43)[C@H](O)[C@@H]2OP(O)(=S)OC[C@H]2O[C@@H](n3ccc(N)nc3=O)[C@H](O)[C@@H]2OP(O)(=S)OC[C@H]2O[C@@H](n3cc(C)c(=O)[nH]c3=O)C[C@@H]2OP(O)(=S)OC[C@H]2O[C@@H](n3cnc4c(=O)[nH]c(N)nc43)[C@H](O)[C@@H]2OP(O)(=S)OC[C@H]2O[C@@H](n3cnc4c(=O)[nH]c(N)nc43)[C@H](O)[C@@H]2OP(O)(=S)OC[C@H]2O[C@@H](n3ccc(N)nc3=O)[C@H](O)[C@@H]2OP(O)(=S)OC[C@]23CO[C@@H]([C@H](n4cc(C)c(N)nc4=O)O2)[C@@H]3OP(O)(=S)OC[C@]23CC([C@H](n4cc(C)c(=O)[nH]c4=O)O2)[C@@H]3O)c(=O)nc1N (stereo not given in full) | 3 mg/kg |  |  |  |  |  | Toxic | Toxic | Toxic |  |  |  |  |  |  | 
3 | 58.6 °C | 2.5 nM |  | Cc1cn([C@@H]2O[C@]3(CO)CN(C)O[C@@H]2[C@@H]3OP(O)(=S)OC[C@]23CN(C)O[C@@H]([C@H](n4cc(C)c(=O)[nH]c4=O)O2)[C@@H]3OP(O)(=S)OC[C@H]2O[C@@H](n3cc(C)c(=O)[nH]c3=O)C[C@@H]2OP(O)(=S)OC[C@H]2O[C@@H](n3cnc4c(N)ncnc43)[C@H](O)[C@@H]2OP(O)(=S)OC[C@H]2O[C@@H](n3cnc4c(=O)[nH]c(N)nc43)[C@H](O)[C@@H]2OP(O)(=S)OC[C@H]2O[C@@H](n3ccc(N)nc3=O)[C@H](O)[C@@H]2OP(O)(=S)OC[C@H]2O[C@@H](n3cnc4c(N)ncnc43)[C@H](O)[C@@H]2OP(O)(=S)OC[C@H]2O[C@@H](n3ccc(N)nc3=O)[C@H](O)[C@@H]2OP(O)(=S)OC[C@H]2O[C@@H](n3cc(C)c(=O)[nH]c3=O)C[C@@H]2OP(O)(=S)OC[C@H]2O[C@@H](n3cnc4c(=O)[nH]c(N)nc43)[C@H](O)[C@@H]2OP(O)(=S)OC[C@H]2O[C@@H](n3cnc4c(=O)[nH]c(N)nc43)[C@H](O)[C@@H]2OP(O)(=S)OC[C@H]2O[C@@H](n3ccc(N)nc3=O)[C@H](O)[C@@H]2OP(O)(=S)OC[C@]23CN(C)O[C@@H]([C@H](n4cc(C)c(N)nc4=O)O2)[C@@H]3OP(O)(=S)OC[C@]23CN(C)O[C@@H]([C@H](n4cc(C)c(=O)[nH]c4=O)O2)[C@@H]3O)c(=O)nc1N (stereo not given in full) | 6 mg/kg | Dose-dependent effect |  |  |  |  |  |  |  | Non-toxic | Non-toxic | Non-toxic | Toxic | Dose-dependent effect | Active | Non-toxic
